Test results reported in ChEMBL document CHEMBL1126926, “Nonprostanoid prostacyclin mimetics. 5. Structure-activity relationships associated with [3-[4-(4,5-diphenyl-2-oxazolyl)-5- oxazolyl]phenoxy]acetic acid” (J Med Chem, 1993).

Legend:
[1] = species: Homo sapiens; assay: Inhibitory concentration for displacing [3H]iloprost from human platelet membrane at 5.4 nM at 37 degree C
[2] = species: Homo sapiens; assay: (§1) In vitro inhibition of 5.86 uM ADP-induced human platelet aggregation in platelet rich plasma (PRP); format: functional
[3] = species: Homo sapiens; assay: as §1; format: functional; remark: listed apart in the source
Procedure, shortened: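 Human blood drawn into 1/10 volume 3.8% sodium citrate and spun 10 min at 140g to give platelet-rich plasma. Compound in DMSO added to PRP 3 min before 5.86 μM ADP. Aggregation read by Born turbidimetric aggregometry (Mustard modification) against vehicle controls over various concentrations. IC50 taken from dose-response curves, single determinations or mean of duplicates.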

[4] = species: Homo sapiens; assay: Compound tested for percent inhibition against 5.86 uM ADP-induced human platelet aggregation in platelet rich plasma (PRP); format: functional
Procedure, shortened: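 Citrated human PRP (blood spun 10 min at 140g) preincubated 3 min with compound in DMSO, then challenged with 5.86 μM ADP. Born aggregometry (Mustard modification), compared with vehicle controls. Value is percent inhibition at a single stated concentration, from a single experiment or mean of duplicates.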

| Compound | IC50 [3] | also measured |
| --- | --- | --- |
| Cn1ncc(-c2nc(-c3ccccc3)c(-c3ccccc3)o2)c1-c1cccc(OCC(=O)O)c1 |  | IC50 [1]: 337 nM; IC50 [2]: 1060 nM |
| O=C(O)CCCCCCc1ocnc1-c1nc(-c2ccccc2)c(-c2ccccc2)o1 | 420 nM |  |
| O=C(O)CCCCOc1ccccc1-c1nc(-c2ccccc2)c(-c2ccccc2)o1 | > 75000 nM |  |
| O=C(O)COc1cccc(-c2ocnc2-c2onc(-c3ccccc3)c2-c2ccccc2)c1 | > 72000 nM | Inhibition [4]: 36% |
| CC#CCC(C)[C@H](O)/C=C/[C@@H]1[C@H]2C/C(=C/CCCC(=O)O)C[C@H]2C[C@H]1O (some centres not stated) [ILOPROST] |  | IC50 [1]: 47.7 nM |
| O=C(O)COc1cccc(-c2ocnc2-c2nnc(-c3ccccc3)n2-c2ccccc2)c1 | > 70000 nM |  |
| c1ccc(-c2nc(-c3ncoc3-c3cccc(OCc4nn[nH]n4)c3)oc2-c2ccccc2)cc1 | 130 nM |  |
| Cc1nc(-c2nc(-c3ccccc3)c(-c3ccccc3)o2)c(-c2cccc(OCC(=O)O)c2)o1 |  | IC50 [1]: 36.6 nM; IC50 [2]: 50 nM |
| O=C(O)CCCCCc1ocnc1-c1nc(-c2ccccc2)c(-c2ccccc2)o1 | 7200 nM |  |
| O=C(O)COc1cccc(-c2ocnc2-c2nc(-c3ccccc3)c(-c3ccccc3)[nH]2)c1 | 30 nM |  |
| O=C(O)COc1cccc(-c2ocnc2-c2nc(-c3ccccc3)c(-c3ccccc3)o2)c1 |  | IC50 [1]: 5.4 nM; IC50 [2]: 27 nM |
| O=C(O)COc1cccc(-c2ccccc2-c2nc(-c3ccccc3)c(-c3ccccc3)o2)c1 | 11100 nM |  |
| O=C(O)CCCCCCCc1ocnc1-c1nc(-c2ccccc2)c(-c2ccccc2)o1 | 11600 nM |  |
| Cn1cc(-c2nc(-c3ccccc3)c(-c3ccccc3)o2)c(-c2cccc(OCC(=O)O)c2)n1 |  | IC50 [1]: 302 nM; IC50 [2]: 650 nM |
| O=C(O)COc1ccc(-c2ocnc2-c2nc(-c3ccccc3)c(-c3ccccc3)o2)cc1 | > 73000 nM | Inhibition [4]: 44% |
| O=C(O)COc1cccc(-c2ncoc2-c2nc(-c3ccccc3)c(-c3ccccc3)o2)c1 | 160 nM |  |
| O=C(O)COc1cccc(-c2oc(-c3ccccc3)nc2-c2nc(-c3ccccc3)c(-c3ccccc3)o2)c1 | > 60000 nM | Inhibition [4]: 36% |
| O=C(O)COc1cccc(/C=C\c2nc(-c3ccccc3)c(-c3ccccc3)o2)c1 |  | IC50 [1]: 6 nM |
| N#CCOc1cccc(-c2ocnc2-c2nc(-c3ccccc3)c(-c3ccccc3)o2)c1 | > 76000 nM | Inhibition [4]: 14% |
| O=C(O)CCCCCCCCc1nc(-c2ccccc2)c(-c2ccccc2)o1 | 2500 nM |  |
| O=C(O)CCCOc1ccccc1-c1nc(-c2ccccc2)c(-c2ccccc2)o1 | > 75000 nM |  |
| O=C(O)COc1cccc(-c2ocnc2-c2nc(-c3ccsc3)c(-c3ccsc3)o2)c1 | 450 nM |  |
| O=C(O)CCCCc1ocnc1-c1nc(-c2ccccc2)c(-c2ccccc2)o1 | 15900 nM |  |
| O=C(O)CCCc1ocnc1-c1nc(-c2ccccc2)c(-c2ccccc2)o1 | > 80000 nM | Inhibition [4]: 44% |
| CCCCC[C@H](O)/C=C/[C@@H]1[C@H]2C/C(=C/CCCC(=O)O)O[C@H]2C[C@H]1O [EPOPROSTENOL] | 8 nM |  |
| O=C(O)COc1cccc(-c2[nH]ncc2-c2nc(-c3ccccc3)c(-c3ccccc3)o2)c1 |  | IC50 [2]: 180 nM |
| Cc1ccc(-c2nc(-c3ncoc3-c3cccc(OCC(=O)O)c3)oc2-c2ccc(C)cc2)cc1 | 100 nM |  |
| O=C(O)COc1cccc(-c2ocnc2-c2nc(-c3ccccc3)c(-c3ccccc3)s2)c1 | 150 nM |  |
